One series relates to HeLa. The series is described as follows: Antiproliferative activity against human HeLa cells assessed as reduction in cell viability at 5 uM after 48 hrs by MTT assay. The format is functional, cell-based. An outline of the steps: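 HeLa cells were infected with empty adenovirus or adenovirus encoding dominant-negative BMK1(AEF). After 24 hr they were treated with or without 5 μM drug for 48 hr and read by MTT. % growth inhibition = (1 − MTT of group / MTT of Ad-EV-only cells) × 100. n = 3.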

The target of series [1] is T1, Dual specificity mitogen-activated protein kinase kinase 7 (Homo sapiens) (UniProt O14733).
T1 sequence (whole entry): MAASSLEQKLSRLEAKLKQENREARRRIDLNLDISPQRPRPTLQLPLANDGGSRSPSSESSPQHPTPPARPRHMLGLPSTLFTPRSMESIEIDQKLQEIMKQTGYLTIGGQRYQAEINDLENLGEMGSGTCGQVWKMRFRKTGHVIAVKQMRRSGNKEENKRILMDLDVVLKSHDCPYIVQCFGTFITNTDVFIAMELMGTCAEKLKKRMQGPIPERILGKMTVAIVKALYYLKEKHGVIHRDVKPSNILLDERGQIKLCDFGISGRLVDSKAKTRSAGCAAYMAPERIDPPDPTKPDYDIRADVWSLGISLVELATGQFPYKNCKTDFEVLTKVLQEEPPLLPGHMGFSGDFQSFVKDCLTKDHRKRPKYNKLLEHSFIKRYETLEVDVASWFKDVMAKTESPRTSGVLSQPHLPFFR
The series is described as follows: Inhibition of MAP2K7 in human HeLa cells lysate at 10 uM pre incubated for 15 mins followed by ADP acyl phosphate probe addition and measured after 10 mins by LC-MS/MS analysis relative to control. Format: subcellular. The following applies: time 25.0 min.

The target of series [2] is Calcium/calmodulin-dependent protein kinase type II subunit gamma (Homo sapiens, UniProt Q13555). The series is described as follows: Inhibition of CAMK2g in human HeLa cells lysate at 2 uM pre incubated for 15 mins followed by ADP acyl phosphate probe addition and measured after 10 mins by LC-MS/MS analysis relative to control. Format: subcellular. The following applies: time 25.0 min. The method in brief:
(§1)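 KiNativ-type profiling in HeLa lysate (5 mg/mL total protein). Lysate preincubated 15 min with inhibitor at 50, 10, 2, 0.8 or 0 μM, then ATP or ADP acylphosphate probe added (5 μM final) for 10 min. Reaction stopped with urea and analysed by targeted MS, using up to four fragment ions per kinase peptide-probe conjugate. % inhibition calculated against untreated lysate. Duplicate reactions.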

For series [3], the target named is T2, Phosphatidylinositol 5-phosphate 4-kinase type-2 alpha (Homo sapiens) (UniProt P48426).
T2 sequence (whole entry): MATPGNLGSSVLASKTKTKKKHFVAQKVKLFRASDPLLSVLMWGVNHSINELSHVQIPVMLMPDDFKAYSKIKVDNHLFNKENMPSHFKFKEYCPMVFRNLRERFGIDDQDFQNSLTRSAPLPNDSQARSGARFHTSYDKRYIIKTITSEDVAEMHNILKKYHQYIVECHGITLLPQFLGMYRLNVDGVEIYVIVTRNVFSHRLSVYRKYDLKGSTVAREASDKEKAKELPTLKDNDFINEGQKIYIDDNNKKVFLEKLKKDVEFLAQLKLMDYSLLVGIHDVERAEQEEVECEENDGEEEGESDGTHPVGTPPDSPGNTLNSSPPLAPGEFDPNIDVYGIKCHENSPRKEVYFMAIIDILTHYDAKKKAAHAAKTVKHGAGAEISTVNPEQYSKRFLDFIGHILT
The series is described as follows: Inhibition of PIP5K2A LIP site in human HeLa cells lysate at 10 uM pre incubated for 15 mins followed by ADP acyl phosphate probe addition and measured after 10 mins by LC-MS/MS analysis relative to control. Format: subcellular. The following applies: time 25.0 min.

A short description of series [4]: Plasma concentration in C57Bl/6 mouse at 50 mg/kg, ip administered for 4 day and measured 8 hr post last dose by LC-MS/MS analysis. The format is ADME, organism-based.
Another series deals with Aurora kinase A (Homo sapiens, UniProt O14965). The series is described as follows: Inhibition of AURA in human HeLa cells lysate pre incubated for 15 mins followed by ATP acyl phosphate probe addition and measured after 10 mins by LC-MS/MS analysis. The format is subcellular. An outline of the steps:
as §1

The target in series [5] is T3, Serine/threonine-protein kinase ULK3 (Homo sapiens) (UniProt Q6PHR2).
T3 sequence (whole entry): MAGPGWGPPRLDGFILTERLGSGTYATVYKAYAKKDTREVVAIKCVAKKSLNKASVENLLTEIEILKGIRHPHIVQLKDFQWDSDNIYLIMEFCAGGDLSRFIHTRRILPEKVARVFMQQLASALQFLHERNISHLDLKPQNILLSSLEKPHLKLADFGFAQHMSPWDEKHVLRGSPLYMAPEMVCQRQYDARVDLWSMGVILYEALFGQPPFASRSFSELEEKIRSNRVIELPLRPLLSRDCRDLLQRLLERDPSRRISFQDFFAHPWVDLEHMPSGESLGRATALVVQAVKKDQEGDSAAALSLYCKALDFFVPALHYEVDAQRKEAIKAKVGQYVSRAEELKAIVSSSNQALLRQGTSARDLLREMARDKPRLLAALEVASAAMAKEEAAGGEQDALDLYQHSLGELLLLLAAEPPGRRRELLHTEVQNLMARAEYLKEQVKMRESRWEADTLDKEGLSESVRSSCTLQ
The series is described as follows: Inhibition of ULK3 in human HeLa cells lysate at 10 uM pre incubated for 15 mins followed by ADP acyl phosphate probe addition and measured after 10 mins by LC-MS/MS analysis relative to control. The format is subcellular. Conditions: time 25.0 min.

A short description of series [6]: Inhibition of MSK1/2 domain 1 in human HeLa cells lysate at 10 uM pre incubated for 15 mins followed by ATP acyl phosphate probe addition and measured after 10 mins by LC-MS/MS analysis relative to control. The following applies: 25 min, condition cancer.
The target of series [7] is T2, Phosphatidylinositol 5-phosphate 4-kinase type-2 alpha (Homo sapiens). The series is described as follows: Inhibition of PIP5K2A in human HeLa cells lysate at 2 uM pre incubated for 15 mins followed by ATP acyl phosphate probe addition and measured after 10 mins by LC-MS/MS analysis relative to control. Format: subcellular. Conditions: time 25.0 min.
The target of series [8] is T4, Dual specificity mitogen-activated protein kinase kinase 5 (Homo sapiens) (UniProt Q13163).
T4 sequence (whole entry): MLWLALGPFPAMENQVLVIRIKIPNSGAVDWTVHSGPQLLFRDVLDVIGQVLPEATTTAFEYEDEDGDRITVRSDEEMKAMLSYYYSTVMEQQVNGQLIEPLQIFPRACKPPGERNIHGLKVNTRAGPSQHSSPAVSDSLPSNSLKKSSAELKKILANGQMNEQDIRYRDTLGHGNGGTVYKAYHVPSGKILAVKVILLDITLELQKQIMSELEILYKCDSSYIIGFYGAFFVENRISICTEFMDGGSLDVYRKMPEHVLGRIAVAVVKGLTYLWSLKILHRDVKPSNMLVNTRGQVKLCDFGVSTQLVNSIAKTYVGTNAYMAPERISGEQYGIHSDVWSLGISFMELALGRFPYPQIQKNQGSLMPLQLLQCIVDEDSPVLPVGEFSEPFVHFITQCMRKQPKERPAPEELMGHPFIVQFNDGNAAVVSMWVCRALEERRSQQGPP
The series is described as follows: Inhibition of MAP2K5 in human HeLa cells lysate at 10 uM pre incubated for 15 mins followed by ADP acyl phosphate probe addition and measured after 10 mins by LC-MS/MS analysis relative to control. Format: subcellular. Conditions: time 25.0 min.

Active and inactive are the calls of the source. The calls are words filed in the database; no cut-off is given here.

Sequence of Calcium/calmodulin-dependent protein kinase type II subunit gamma (Q13555 whole entry, the tested form may be a part): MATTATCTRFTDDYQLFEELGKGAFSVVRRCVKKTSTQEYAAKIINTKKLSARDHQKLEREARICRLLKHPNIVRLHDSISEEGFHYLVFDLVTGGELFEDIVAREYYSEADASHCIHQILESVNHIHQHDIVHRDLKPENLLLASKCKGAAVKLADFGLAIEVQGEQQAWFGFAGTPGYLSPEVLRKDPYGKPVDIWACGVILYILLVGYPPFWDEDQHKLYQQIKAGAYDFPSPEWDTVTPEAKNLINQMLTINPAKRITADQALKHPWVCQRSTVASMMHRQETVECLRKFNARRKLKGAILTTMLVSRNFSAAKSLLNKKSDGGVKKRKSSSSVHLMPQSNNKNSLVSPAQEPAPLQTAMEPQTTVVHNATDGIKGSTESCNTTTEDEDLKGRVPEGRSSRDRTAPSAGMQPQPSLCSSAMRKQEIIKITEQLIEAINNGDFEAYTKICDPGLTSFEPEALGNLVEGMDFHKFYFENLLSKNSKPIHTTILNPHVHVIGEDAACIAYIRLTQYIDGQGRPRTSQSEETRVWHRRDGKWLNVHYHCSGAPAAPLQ
Sequence of Aurora kinase A (O14965 whole entry): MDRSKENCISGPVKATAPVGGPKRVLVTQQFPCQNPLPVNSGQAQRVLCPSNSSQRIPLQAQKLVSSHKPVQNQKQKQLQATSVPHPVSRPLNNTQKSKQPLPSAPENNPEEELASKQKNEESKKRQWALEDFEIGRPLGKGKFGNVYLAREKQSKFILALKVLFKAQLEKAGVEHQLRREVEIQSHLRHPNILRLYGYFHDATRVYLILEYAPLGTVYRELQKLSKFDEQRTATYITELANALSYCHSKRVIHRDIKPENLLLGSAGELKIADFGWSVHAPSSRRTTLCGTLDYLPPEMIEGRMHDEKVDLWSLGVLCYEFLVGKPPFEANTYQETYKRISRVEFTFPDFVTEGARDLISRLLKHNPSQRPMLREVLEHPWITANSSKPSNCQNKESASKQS

On to `CCOc1cc(N2CCC(O)CC2)ccc1Nc1ncc2c(n1)N(C)c1ccccc1C(=O)N2C`, for which the result in the series with HeLa was Active. Besides, the inhibition (as a rule, the drop in the measured response relative to a control, in per cent) in series [1] was -9.9%; in series [2], -2.2%; in [3], -2.5%; in [5], 1.2%; in [7], -4.6%; in series [8], -9.9%. The same molecule returned a concentration at 96 h in [4] of 9 µM. Besides, on Aurora kinase A, the IC50 (in general, the concentration at which inhibition is half-maximal) is over 50 µM. Also, the inhibition at 10 µM in series [6] was -10.6%.

Source of the values: ChEMBL document CHEMBL5661979, “Pharmacological inhibition of BMK1 suppresses tumor growth through promyelocytic leukemia protein” (Cancer Cell, 2010).
